Assay outcomes deposited in PubChem by several laboratories.
An excerpt weighted towards active compounds, which were near 4% of everything screened.
KCNK3 block: human KCNK3 channel inhibition, primary screen | B-score at 10 µM | CHO-KCNK3 thallium flux, FluxOR fluorescence; stronger effect = lower value | hit rate 0.84% among 340,000 | O14649;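 active = B-score under library mean minus 4 SD, starting fluorescence ratio at most library mean plus 5 SD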;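 note: more negative B-score means stronger inhibition of thallium flux through KCNK3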
KCNK9 block: human KCNK9 channel inhibition. Q9NPC2. B-score at 10 µM. HEK293 KCNK9, FluxOR thallium flux fluorescence; stronger effect = lower value. hit rate 1.2% among 310,000;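 active = ratio B-score over 3 SD below the library mean, with starting fluorescence within 5 SD of its mean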;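 note: negative B-score means less thallium flux so channel inhibition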
KCNQ1 act: potentiators or activators of human KCNQ1 potassium channel; CHO-K1 KCNQ1, thallium flux FluxOR fluorescence; stronger effect = higher value; B-score at 10 µM; hit rate 0.35% among 310,000; AID 2648;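 active = fluorescence ratio B-score, a plate-corrected score, at least three library SD, with initial intensity B-score within 5 SD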
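Medium – assay buffer, equal DMSO in all wells · Material – CHO-K1 cell line with stable KCNQ1 potassium channel expression · Signal – kinetic FluxOR thallium fluorescence, 10-s 1-Hz baseline, 110-s post-stimulus read · Compound – single concentration per compound, DMSO matched to controls · Schedule – 37 °C overnight plating, 90-min dark dye load, 20-min compound pretreatment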
PHOSPHO1 inh: PHOSPHO1 (human) inhibition | recombinant PHOSPHO1, absorbance phosphatase assay | inhibition, % at 13.3 µM | hit rate 1.1% among 290,000; in the data active = inhibition above about 60%
KCNQ1 block: inhibitors of human KCNQ1 potassium channel. P51787. B-score at 10 µM. hit rate 1.3% among 310,000. CHO-K1 KCNQ1, FluxOR thallium flux fluorescence; stronger effect = higher value;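 active = compounds whose thallium flux B-score, printed positive for inhibition, exceeds three library SD while starting fluorescence stays within three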;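 note: channel opened by potassium depolarization with thallium stimulus after 20 min compound exposure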
hERG rescue: hERG (human) protection from proarrhythmic block. Q12809. CHO-hERG, FluxOR thallium flux, dofetilide IC70 present. activation (rescue from dofetilide block), less the hit threshold, % at 10 µM. hit rate 0.51% among 310,000;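 active = activation above the mean of controls blocked by dofetilide plus 5 SD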;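 note: thallium influx through hERG after potassium depolarization seen as dye fluorescence rise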
KCNQ1 block val: reconfirmed blocker of the human KCNQ1 potassium channel; shares compounds with KCNQ1 block; KCNQ1 cell line, FluxOR thallium flux fluorescence; inhibition, % at 10 µM; hit rate 93% among 1,600; AID 588353;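 active = primary screen active, with duplicate mean exceeding buffer control mean plus 3 SD of buffer wells, cut at about 28% in these data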
CHO Tl flux: counter-screen for KCNQ1 inhibitors: effect in parental CHO cells. parental CHO-K1, FluxOR thallium flux fluorescence ratio; stronger effect = lower value; zero means no signal rise above baseline. hit rate 21% among 1,600. shares compounds with KCNQ1 block. fluorescence ratio (Tl flux) at 10 µM. AID 588366;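 active = mean of duplicate thallium-flux fluorescence ratios in parental host cells more than 5 SD below the buffer control mean, cut at about 0.38 in these data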;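 note: ratio is peak minus minimum fluorescence divided by baseline fluorescence; actives read low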
KCNQ1 APC inh: human KCNQ1 inhibition validated by electrophysiology; shares compounds with KCNQ1 block; KCNQ1-CHO cells, automated patch clamp current; calls only at 10 µM; hit rate 20% among 490;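 active = KCNQ1 current drop exceeding 3 SD of negative control wells, seen in both duplicate runs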;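 note: steady state current during a 2 s step from -80 to +40 mV; negative values mean current inhibition and positive values mean potentiation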
KCNQ2 inh: rat KCNQ2 inhibition in KCNQ1 inhibitor specificity screen. AID 651746. hit rate 71% among 1,600. shares compounds with KCNQ1 block. KCNQ2 cells, FluxOR thallium flux fluorescence. inhibition, % at 10 µM;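 active = mean percent inhibition of the KCNQ2 thallium signal more than 5 SD above the buffer-only control wells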;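 note: KCNQ2 expressed in CHO cells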
KCNQ1 KCNE1 spec: human KCNQ1/KCNE1 inhibition in KCNQ1 specificity screen | shares compounds with KCNQ1 block | AID 652147 | hit rate 77% among 1,600 | inhibition, % at 10 µM | KCNQ1/KCNE1 cells, FluxOR thallium flux fluorescence;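 active = mean percent inhibition of duplicate wells above the buffer-only control mean plus 3 SD of those controls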
KCNK9 inh conf: human KCNK9 inhibitor confirmation; inhibition, % at 10 µM; hit rate 43% among 4,900; HEK293 KCNK9 cells, FluxOR thallium flux fluorescence; AID 492992; shares compounds with KCNK9 block;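 active = thallium signal inhibited by more than 5 SD of the compound-free buffer control wells, on both duplicate plates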
Kir21 sel: selectivity of KCNK9 modulators against mouse Kir2.1; shares compounds with KCNK9 block; Kir2.1 cells, FluxOR thallium flux fluorescence; inhibition, % at 10 µM; hit rate 4% among 4,900; AID 492993;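 active = thallium signal drop more than 5 SD beyond the mean of the no-compound control wells, seen in both duplicate plates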;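 note: signal is fluorescence rise after thallium addition divided by baseline fluorescence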
KCNK9 uninduced: second counter-screen for KCNK9 modulators: effect in non-induced cells; shares compounds with KCNK9 block; inhibition, % at 10 µM; hit rate 40% among 4,900; non-induced KCNK9-HEK293, FluxOR thallium flux; AID 492997;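 active = thallium signal drop beyond 5 SD of the untreated control mean, on both duplicate plates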
KCNK3 confirm: confirmation of human KCNK3 two-pore domain potassium channel inhibitors | shares compounds with KCNK3 block | CHO-KCNK3 thallium flux, FluxOR fluorescence; 0% buffer, 100% carvedilol maximal block | ratio percent of control, % at 10 µM | hit rate 99% among 2,400 | AID 651638;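 active = ratio percent of control, averaged over triplicates, above buffer control mean plus 5 SD, cut at about 64% in these data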;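 note: ratio is the fluorescence rise from min to max over baseline after thallium stimulus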
KCNK3 noninduced: KCNK3 inhibitor counter-screen hit in non-induced cells; shares compounds with KCNK3 block; non-induced KCNK3 parental cells, FluxOR thallium flux; stronger effect = lower value; thallium flux ratio (lower = more inhibition) at 10 µM; hit rate 40% among 2,400; AID 651747;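 active = thallium flux ratio, averaged over three wells, more than 5 SD below the buffer control mean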;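 note: host cells are CHO cells without KCNK3 induction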
Numbers stand for hits.

For CCN(C(=O)c1cc2c(s1)-c1ccccc1OC2)c1cc(OC)ccc1OC the results were KCNK3 block -14, KCNK9 block -17, KCNQ1 act inactive, PHOSPHO1 inh inactive, KCNQ1 block 7, hERG rescue inactive, KCNQ1 block val 110, CHO Tl flux 0.37, KCNQ2 inh 96%, KCNQ1 KCNE1 spec 185%, KCNK9 inh conf 68%, Kir21 sel inactive, KCNK9 uninduced 32%, KCNK3 confirm 132 and KCNK3 noninduced 0.12.
For Cc1ccc2c(CN(C)Cc3ccc(OC(F)F)cc3)cc(=O)oc2c1C the results were KCNK3 block -10, KCNK9 block inactive, KCNQ1 act inactive, PHOSPHO1 inh inactive, KCNQ1 block 11, hERG rescue inactive, KCNQ1 block val 128, CHO Tl flux inactive, KCNQ1 APC inh inactive, KCNQ2 inh 101%, KCNQ1 KCNE1 spec 135%, KCNK3 confirm 126 and KCNK3 noninduced 0.15.
`CCOC(=O)c1[nH]c(CN2CCN(c3ccc(OC)cc3)CC2)c(C(=O)OCC)c1C` gave KCNK3 block inactive, KCNK9 block inactive, KCNQ1 act inactive, PHOSPHO1 inh inactive, KCNQ1 block inactive, hERG rescue inactive, KCNK9 inh conf inactive, Kir21 sel inactive and KCNK9 uninduced inactive.
Cc1c(NC(=O)COC(=O)c2ccccc2Cl)c(=O)n(-c2ccccc2)n1C was read as KCNK3 block inactive, KCNK9 block inactive, KCNQ1 act inactive, PHOSPHO1 inh inactive, KCNQ1 block inactive and hERG rescue inactive.
COc1ccc(C(=O)N(Cc2ccccc2)c2cccc(C)c2)cc1 was read as KCNK3 block inactive, KCNK9 block inactive, KCNQ1 act inactive, PHOSPHO1 inh inactive, KCNQ1 block inactive and hERG rescue inactive.
For Cc1nc(N2CCN(c3ccccn3)CC2)c2c(C)c(C(=O)Nc3ccc(Cl)cc3)sc2n1 the results were KCNK3 block -12, KCNK9 block inactive, KCNQ1 act inactive, PHOSPHO1 inh inactive, KCNQ1 block 12, hERG rescue inactive, KCNQ1 block val 104, CHO Tl flux inactive, KCNQ1 APC inh inactive, KCNQ2 inh 107%, KCNQ1 KCNE1 spec 178%, KCNK3 confirm 134 and KCNK3 noninduced 0.12.
Cc1ccc(-c2cc3ccccc3nc2N2CCOCC2)cc1 was read as KCNK3 block inactive, KCNK9 block inactive, KCNQ1 act inactive, PHOSPHO1 inh inactive, KCNQ1 block inactive, hERG rescue inactive, KCNK9 inh conf inactive, Kir21 sel inactive and KCNK9 uninduced inactive.
